Reference: ChEMBL document CHEMBL4033663, “Design, combinatorial synthesis and biological evaluations of novel 3-amino-1'-((1-aryl-1H-1,2,3-triazol-5-yl)methyl)-2'-oxospiro[benzo[a] pyrano[2,3-c]phenazine-1,3'-indoline]-2-carbonitrile antitumor hybrid molecules” (Eur J Med Chem, 2017)
pIC50: −log10 of the molar value. Activity calls are given as the source filed them. No cut-off for these calls is given here.

How the values were obtained:
HepG2 = experiment: Antiproliferative activity against human HepG2 cells after 48 hrs by MTT assay; type: functional, cell-based; settings: HepG2, 48 h
A549 [1] = experiment: Antiproliferative activity against human A549 cells after 48 hrs by MTT assay; type: functional, cell-based; settings: A549, 48 h
MCF7 = experiment: Antiproliferative activity against human MCF7 cells after 48 hrs by MTT assay; type: functional, cell-based; settings: MCF7, 48 h
HCT-116 = experiment: Antiproliferative activity against human HCT116 cells after 48 hrs by MTT assay; type: functional, cell-based; settings: HCT-116, 48 h
L02 = experiment: Antiproliferative activity against human L02 cells after 48 hrs by MTT assay; type: cell-based; settings: L02, 48 h
HUVEC = experiment: Antiproliferative activity against human HUVEC cells after 48 hrs by MTT assay; type: cell-based
[2] = Drug uptake in mitochondria of human A549 cells at 2 to 8 uM after 30 mins by MitoTracker Red CMXRos dye-based confocal microscopic analysis; type: ADME, cell-based; settings: a549, 0.5 h
Method in brief: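 Live A549 cells were grown for 2 days in confocal dishes. They were then incubated with compound and MitoTracker Red CMXRos in culture medium for 30 min, and localization was imaged by laser-scanning confocal microscopy.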

A549 [3] = experiment: Induction of reactive oxygen species generation in human A549 cells by MitoSOX Red dye-based FACS analysis; type: functional, cell-based
Method in brief: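 Treated A549 cells were stained with a kit dye that distinguishes ROS(−) and ROS(+) populations. Percentages of each population were measured by flow cytometry.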

A549 [4] = experiment: Cell cycle arrest in human A549 cells assessed as accumulation at S-phase at 3 uM after 24 hrs by propidium iodide staining-based FACS analysis (reference value: 17.8 %); type: functional
A549 [5] = experiment: Cell cycle arrest in human A549 cells assessed as accumulation at S-phase at 6 uM after 24 hrs by propidium iodide staining-based FACS analysis (reference value: 17.8 %); type: functional
A549 [6] = experiment: Cell cycle arrest in human A549 cells assessed as accumulation at S-phase at 12 uM after 24 hrs by propidium iodide staining-based FACS analysis (reference value: 17.8 %); type: functional
A549 [7] = experiment: Up regulation of p53 expression in human A549 cells at 3 to 12 uM after 24 hrs by Western blot analysis; type: functional, cell-based
Method in brief: (§1)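 A549 cells (3 × 10^5 per dish) were treated for 24 h and lysed in RIPA buffer; protein was measured by BCA. Lysates were run on 12% SDS-PAGE and blotted to nitrocellulose. Blots were blocked in 5% non-fat milk for 2 h at room temperature, then incubated with primary antibodies in TBST overnight at 4 °C. ECL detection was used, with bands normalized to β-actin (mean ± SD, three experiments).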

A549 [8] = experiment: Up regulation of p21 expression in human A549 cells at 3 to 12 uM after 24 hrs by Western blot analysis; type: functional, cell-based; method in brief: as §1
A549 [9] = experiment: Down regulation of cyclin E expression in human A549 cells after 24 hrs by Western blot analysis; type: functional, cell-based; method in brief: as §1
A549 [10] = experiment: Down regulation of CDK2 expression in human A549 cells after 24 hrs by Western blot analysis; type: functional, cell-based; method in brief: as §1
A549 [11] = experiment: Effect on cyclin B expression in human A549 cells at 3 to 12 uM after 24 hrs by Western blot analysis; type: functional, cell-based; method in brief: as §1
A549 [12] = experiment: Effect on cyclin D expression in human A549 cells at 3 to 12 uM after 24 hrs by Western blot analysis; type: functional, cell-based; method in brief: as §1
A549 [13] = experiment: Effect on CDK1 expression in human A549 cells at 3 to 12 uM after 24 hrs by Western blot analysis; type: functional, cell-based; method in brief: as §1
A549 [14] = experiment: Induction of apoptosis in human A549 cells assessed as increase in Bax/Bcl-2 ratio after 24 hrs by Western blot analysis; type: functional, cell-based; method in brief: as §1
A549 [15] = experiment: Induction of apoptosis in human A549 cells assessed as increase in cleaved caspase-3 level at 3 to 12 uM after 24 hrs by Western blot analysis; type: functional, cell-based; method in brief: as §1
A549 [16] = experiment: Induction of apoptosis in human A549 cells assessed as increase in cleaved caspase-9 level at 3 to 12 uM after 24 hrs by Western blot analysis; type: functional, cell-based; method in brief: as §1
A549 [17] = experiment: Induction of apoptosis in human A549 cells assessed as early apoptotic cells at 3 uM after 24 hrs by Annexin V-APC/7-AAD staining-based FACS analysis (reference value: 5.82%); type: functional
A549 [18] = experiment: Induction of apoptosis in human A549 cells assessed as late apoptotic cells at 3 uM after 24 hrs by Annexin V-APC/7-AAD staining-based FACS analysis (reference value: 0.01%); type: functional
A549 [19] = experiment: Induction of apoptosis in human A549 cells assessed as necrotic cells at 3 uM after 24 hrs by Annexin V-APC/7-AAD staining-based FACS analysis (reference value: 0.032%); type: functional
A549 [20] = experiment: Induction of apoptosis in human A549 cells assessed as viable cells at 3 uM after 24 hrs by Annexin V-APC/7-AAD staining-based FACS analysis (reference value: 94.1%); type: functional; settings: A549, 24 h, read-out: Activity
A549 [21] = experiment: Induction of apoptosis in human A549 cells assessed as early apoptotic cells at 6 uM after 24 hrs by Annexin V-APC/7-AAD staining-based FACS analysis (reference value: 5.82%); type: functional
A549 [22] = experiment: Induction of apoptosis in human A549 cells assessed as late apoptotic cells at 6 uM after 24 hrs by Annexin V-APC/7-AAD staining-based FACS analysis (reference value: 0.01%); type: functional
A549 [23] = experiment: Induction of apoptosis in human A549 cells assessed as necrotic cells at 6 uM after 24 hrs by Annexin V-APC/7-AAD staining-based FACS analysis (reference value: 0.032%); type: functional
A549 [24] = experiment: Induction of apoptosis in human A549 cells assessed as viable cells at 6 uM after 24 hrs by Annexin V-APC/7-AAD staining-based FACS analysis (reference value: 94.1%); type: functional; settings: A549, 24 h, read-out: Activity
A549 [25] = experiment: Induction of apoptosis in human A549 cells assessed as early apoptotic cells at 12 uM after 24 hrs by Annexin V-APC/7-AAD staining-based FACS analysis (reference value: 5.82%); type: functional
A549 [26] = experiment: Induction of apoptosis in human A549 cells assessed as late apoptotic cells at 12 uM after 24 hrs by Annexin V-APC/7-AAD staining-based FACS analysis (reference value: 0.01%); type: functional
A549 [27] = experiment: Induction of apoptosis in human A549 cells assessed as necrotic cells at 12 uM after 24 hrs by Annexin V-APC/7-AAD staining-based FACS analysis (reference value: 0.032%); type: functional
A549 [28] = experiment: Induction of apoptosis in human A549 cells assessed as viable cells at 12 uM after 24 hrs by Annexin V-APC/7-AAD staining-based FACS analysis (reference value: 94.1%); type: functional; settings: A549, 24 h, read-out: Activity

Compound `N#CC1=C(N)Oc2c(N)cc3nc4ccccc4nc3c2C12C(=O)N(Cc1cnnn1-c1cccc(C(F)(F)F)c1)c1ccccc12` (stereo not drawn) has a pIC50 (HepG2) of 4.80, a pIC50 (A549 [1]) of 5.27 and a pIC50 (MCF7) of 4.50. The pIC50 (HCT-116) was 4.72, the pIC50 (L02) was 4.42 and the pIC50 (HUVEC) was under 4.30. For the same compound, the Drug uptake [2] was “Active”, the Activity (A549 [3]) was “Dose-dependent effect” and the Activity (A549 [4]) was 30.5%. The Activity (A549 [5]) was 41.7%, the Activity (A549 [6]) was 51.1% and the Activity (A549 [7]) was “Active”. The Activity (A549 [8]) was “Active”, the Activity (A549 [9]) was “Dose-dependent effect” and the Activity (A549 [10]) was “Dose-dependent effect”. The Activity (A549 [11]) was “inactive”, the Activity (A549 [12]) was “inactive” and the Activity (A549 [13]) was “inactive”. The Activity (A549 [14]) was “Dose-dependent effect”, the Activity (A549 [15]) was “Active” and the Activity (A549 [16]) was “Active”. It also gave an Activity (A549 [17]) of 8.89%, an Activity (A549 [18]) of 0.031% and an Activity (A549 [19]) of 0.052%. The viability at 3 µM (A549 [20]) was 91%, the Activity (A549 [21]) was 11.2% and the Activity (A549 [22]) was 0.053%. It also gave an Activity (A549 [23]) of 0.127%, a viability at 6 µM (A549 [24]) of 88.6% and an Activity (A549 [25]) of 38.5%. For the same compound, the Activity (A549 [26]) was 2.32%, the Activity (A549 [27]) was 3.21% and the viability at 12 µM (A549 [28]) was 55.9%.
